Experimental data taken from ChEMBL document CHEMBL4316592, “Synthesis of new derivatives of boehmeriasin A and their biological evaluation in liver cancer” (Eur J Med Chem, 2019).
The source made the active and inactive calls. No cut-off for these calls is given here.

Assays:
MCF-10A = experiment: Cytotoxicity against human MCF10A cells after 72 hrs by SRB assay; type: cell-based
Mahlavu [1] = experiment: Down-regulation of CDK1 protein expression in human Mahlavu cells at 1 uM after 24 to 72 hrs by Western blot analysis; type: functional, cell-based
Mahlavu [2] = experiment: Cytotoxicity against human Mahlavu cells after 72 hrs by SRB assay; type: functional, cell-based; conditions: Homo sapiens, Mahlavu, 72 h; read-out: IC50
In short: (§1)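 SRB assay. Cells plated per well (HCT116 3000; Huh7, Hep3B, HepG2, MCF-7 2000; Mahlavu, FOCUS, SNU475 1000) and grown 24 h. Compounds came from 20 mM DMSO stocks and were tested in triplicate, 40 to 2,5 (or 2,5 to 0,03) per printed range, for 72 h. Cells fixed in 10% TCA, stained with 0.4% SRB, dye dissolved in 10 mM Tris, A515 read. IC50 derived after DMSO normalization.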

Mahlavu [3] = experiment: Cell cycle arrest in human Mahlavu cells assessed as accumulation of cells at S phase at 1 uM after 72 hrs by propidium iodide staining-based flow cytometric analysis (reference value: 13%); type: functional
Huh-7 [4] = experiment: Induction of apoptosis in human HuH7 cells assessed as increase in cleaved PARP levels at 1 uM after 72 hrs by Western blot analysis; type: functional, cell-based
Huh-7 [5] = experiment: Induction of apoptosis in human HuH7 cells assessed as viable cells at 1 uM after 72 hrs by Annexin V-FITC/propidium iodide staining-based flow cytometric analysis (reference value: 97.20%); type: functional; conditions: Huh-7, 72 h, read-out: Activity
SNU-475 = experiment: Cytotoxicity against human SNU475 cells after 72 hrs by SRB assay; type: functional, cell-based; conditions: Homo sapiens, SNU-475, 72 h; read-out: IC50; in short: as §1
Homo sapiens = organism: Homo sapiens; experiment: Induction of SAPK/JNK phosphorylation at Thr183/Tye185 residues in human HuH7 cells at 1 uM after 24 to 72 hrs by Western blot analysis; type: cell-based
Huh-7 [6] = experiment: Induction of apoptosis in human HuH7 cells assessed as necrotic cells at 1 uM after 24 hrs by Annexin V-FITC/propidium iodide staining-based flow cytometric analysis (reference value: 0.03%); type: functional
Mahlavu [7] = experiment: Induction of apoptosis in human Mahlavu cells assessed as necrotic cells at 1 uM after 72 hrs by Annexin V-FITC/propidium iodide staining-based flow cytometric analysis (reference value: 0.22%); type: functional
Mahlavu [8] = experiment: Cell cycle arrest in human Mahlavu cells assessed as accumulation of cells at G1 phase at 1 uM after 48 hrs by propidium iodide staining-based flow cytometric analysis (reference value: 43.5%); type: functional
Huh-7 [9] = experiment: Induction of apoptosis in human HuH7 cells assessed as early apoptotic cells at 1 uM after 24 hrs by Annexin V-FITC/propidium iodide staining-based flow cytometric analysis (reference value: 0.17%); type: functional
Huh-7 [10] = experiment: Induction of apoptosis in human HuH7 cells assessed as early apoptotic cells at 1 uM after 72 hrs by Annexin V-FITC/propidium iodide staining-based flow cytometric analysis (reference value: 0.03%); type: functional
Huh-7 [11] = experiment: Cell cycle arrest in human HuH7 cells assessed as accumulation of cells at G2/M phase at 1 uM after 72 hrs by propidium iodide staining-based flow cytometric analysis (reference value: 28.2%); type: functional
Huh-7 [12] = experiment: Cell cycle arrest in human HuH7 cells assessed as accumulation of cells at subG1 phase at 1 uM after 72 hrs by propidium iodide staining-based flow cytometric analysis (reference value: 4.7%); type: functional
HCT-116 = experiment: Cytotoxicity against human HCT116 cells after 72 hrs by SRB assay; type: functional, cell-based; conditions: Homo sapiens, HCT-116, 72 h; read-out: IC50; in short: as §1
Mahlavu [13] = experiment: Cell cycle arrest in human Mahlavu cells assessed as accumulation of cells at subG1 phase at 1 uM after 48 hrs by propidium iodide staining-based flow cytometric analysis (reference value: 22.6%); type: functional
Huh-7 [14] = experiment: Cell cycle arrest in human HuH7 cells assessed as accumulation of cells at S phase at 1 uM after 48 hrs by propidium iodide staining-based flow cytometric analysis (reference value: 19.1%); type: functional
Huh-7 [15] = experiment: Cell cycle arrest in human HuH7 cells assessed as accumulation of cells at G1 phase at 1 uM after 24 hrs by propidium iodide staining-based flow cytometric analysis (reference value: 41.7%); type: functional
Mahlavu [16] = experiment: Induction of apoptosis in human Mahlavu cells assessed as apoptotic body formation at 1 uM by Hoechst staining-based assay; type: functional, cell-based
Mahlavu [17] = experiment: Cell cycle arrest in human Mahlavu cells assessed as accumulation of cells at S phase at 1 uM after 48 hrs by propidium iodide staining-based flow cytometric analysis (reference value: 11.6%); type: functional
Mahlavu [18] = experiment: Induction of apoptosis in human Mahlavu cells assessed as late apoptotic cells at 1 uM after 24 hrs by Annexin V-FITC/propidium iodide staining-based flow cytometric analysis (reference value: 1.28%); type: functional
Huh-7 [19] = experiment: Cytotoxicity against human HuH7 cells after 48 hrs by RTCA analysis; type: functional, cell-based; conditions: Huh-7, 48 h
In short: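 xCELLigence impedance real-time growth assay. Huh7 (2000) or Mahlavu (1000) cells plated, treated after 24 h at log phase with a 2-fold dilution series (4 steps) from a top concentration of 1. Cell index recorded every 10 min for 24 h, then every 30 min. Growth inhibition normalized to DMSO; IC50 taken at 24, 48, 72 h.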

Mahlavu [20] = experiment: Induction of apoptosis in human Mahlavu cells assessed as early apoptotic cells at 1 uM after 24 hrs by Annexin V-FITC/propidium iodide staining-based flow cytometric analysis (reference value: 0.09%); type: functional
Mahlavu [21] = experiment: Cell cycle arrest in human Mahlavu cells assessed as accumulation of cells at G1 phase at 1 uM after 24 hrs by propidium iodide staining-based flow cytometric analysis (reference value: 33.8%); type: functional
Mahlavu [22] = experiment: Induction of apoptosis in human Mahlavu cells assessed as chromatin condensation at 1 uM by Hoechst staining-based assay; type: functional, cell-based

With `COc1ccc2c3c(c4cc(OC)c(OC)cc4c2c1)CN1CCCC[C@@H]1C3` the IC50 (MCF-10A) was 140 nM, the Activity (Mahlavu [1]) was “Active” and the IC50 (Mahlavu [2]) was 16 nM. For the same molecule, the Activity (Mahlavu [3]) was 9.1%, the Activity (Huh-7 [4]) was “Active” and the viability at 1 µM (Huh-7 [5]) was 83.4%. For the same molecule, the IC50 (SNU-475) was 14 nM, the Activity (Homo sapiens) was “Active” and the Activity (Huh-7 [6]) was 0%. The Activity (Mahlavu [7]) was 1.84%, the Activity (Mahlavu [8]) was 44.6% and the Activity (Huh-7 [9]) was 0.07%. For the same molecule, the Activity (Huh-7 [10]) was 0.1%, the Activity (Huh-7 [11]) was 9.5% and the Activity (Huh-7 [12]) was 57.5%. The IC50 (HCT-116) was 700 nM, the Activity (Mahlavu [13]) was 28.3% and the Activity (Huh-7 [14]) was 13.5%. The Activity (Huh-7 [15]) was 43.1%, the Activity (Mahlavu [16]) was “Active” and the Activity (Mahlavu [17]) was 10.5%. For the same molecule, the Activity (Mahlavu [18]) was 5.08%, the IC50 (Huh-7 [19]) was 700 nM and the Activity (Mahlavu [20]) was 0.12%. For the same molecule, the Activity (Mahlavu [21]) was 43.8% and the Activity (Mahlavu [22]) was “Active”.
For `COc1ccc2c3c(c4cc(OC)c(OC)cc4c2c1)CN1CCCCC1C3O` (racemic), the IC50 (MCF-10A) was 200 nM, the Activity (Mahlavu [1]) was “Active” and the IC50 (Mahlavu [2]) was 10 nM. The Activity (Mahlavu [3]) was 10.2%, the Activity (Huh-7 [4]) was “Active” and the viability at 1 µM (Huh-7 [5]) was 81.7%. For the same molecule, the IC50 (SNU-475) was 15 nM, the Activity (Homo sapiens) was “Active” and the Activity (Huh-7 [6]) was 0%. The Activity (Mahlavu [7]) was 2.26%, the Activity (Mahlavu [8]) was 37.2% and the Activity (Huh-7 [9]) was 0%. For the same molecule, the Activity (Huh-7 [10]) was 0.2%, the Activity (Huh-7 [11]) was 11.5% and the Activity (Huh-7 [12]) was 62.9%. The IC50 (HCT-116) was under 1 nM, the Activity (Mahlavu [13]) was 20.4% and the Activity (Huh-7 [14]) was 21%. For the same molecule, the Activity (Huh-7 [15]) was 31.6%, the Activity (Mahlavu [16]) was “Active” and the Activity (Mahlavu [17]) was 9.5%. For the same molecule, the Activity (Mahlavu [18]) was 1.54%, the IC50 (Huh-7 [19]) was 500 nM and the Activity (Mahlavu [20]) was 0.04%. The Activity (Mahlavu [21]) was 36.8% and the Activity (Mahlavu [22]) was “Active”.
